Data on 46 molecules can be found in ChEMBL document CHEMBL1139464, “SAR and 3D-QSAR studies on thiadiazolidinone derivatives: exploration of structural requirements for glycogen synthase kinase 3 inhibitors” (J Med Chem, 2005).

The target of assay [1] is Glycogen synthase kinase-3 (Oryctolagus cuniculus). In words: Inhibition of rabbit GSK3.
Assay [2] deals with Dual specificity mitogen-activated protein kinase kinase 1 (Homo sapiens) (UniProt Q02750). As to the kind of experiment: Inhibition of MEK1K at 10 uM. The gist of the method: (§1)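 Pan-kinase selectivity screen run at an outside lab using previously described assays for each kinase. Activated kinase phosphorylates its appropriate peptide or protein substrate with test substance at 10 µM. Percent inhibition is taken against control incubations in which the inhibitor is replaced by DMSO, with staurosporine as reference. Reported as the mean of duplicate determinations.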

Assay [3] has as its target Tyrosine-protein kinase Lck (Homo sapiens) (UniProt P06239). In words: Inhibition of protein kinase p56 at 10 uM. The gist of the method: as §1
The target of assay [4] is Tyrosine-protein kinase ABL1 (Homo sapiens) (UniProt P00519). As to the kind of experiment: Inhibition of Abl kinase at 10 uM. The gist of the method: as §1
Assay [5] concerns the target CaM kinase II (Homo sapiens) (UniProt Q13557+Q13555+Q13554+Q9UQM7). In words: Inhibition of CAMK2 at 10 uM. The format is protein assay. The gist of the method:
as §1

Assay [6] deals with Epidermal growth factor receptor (Homo sapiens) (UniProt P00533). As to the kind of experiment: Inhibition of EGF tyrosine kinase at 10 uM. The gist of the method:
as §1

The target in assay [7] is Insulin receptor (Homo sapiens) (UniProt P06213). In words: Inhibition of IRK at 10 uM. An outline of the steps: as §1
The target in assay [8] is Mitogen-activated protein kinase; ERK1/ERK2 (Homo sapiens) (UniProt P27361+P28482). As to the kind of experiment: Inhibition of MAPK at 10 uM. The format is protein assay. The gist of the method: as §1

For orientation: IC50 means the concentration at which inhibition is half-maximal. A lower IC50 goes with greater potency in that assay. As usually defined, the inhibition is the share of the control response that was lost under treatment. Lower therefore signals a response near the control.

The structures appear in SMILES notation. Bounds are passed on as bounds.

Sequence of Mitogen-activated protein kinase; ERK1/ERK2 (Homo sapiens) (P27361 whole entry, looked up): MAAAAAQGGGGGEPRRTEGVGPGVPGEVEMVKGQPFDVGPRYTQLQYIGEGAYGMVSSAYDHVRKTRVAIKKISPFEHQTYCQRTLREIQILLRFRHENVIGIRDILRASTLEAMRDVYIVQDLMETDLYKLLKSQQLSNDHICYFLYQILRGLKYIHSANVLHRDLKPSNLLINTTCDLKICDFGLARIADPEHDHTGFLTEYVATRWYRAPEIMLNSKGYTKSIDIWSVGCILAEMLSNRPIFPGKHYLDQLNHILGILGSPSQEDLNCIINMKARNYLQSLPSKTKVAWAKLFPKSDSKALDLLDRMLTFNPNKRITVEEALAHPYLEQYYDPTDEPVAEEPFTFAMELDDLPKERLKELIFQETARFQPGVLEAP
Sequence of Mitogen-activated protein kinase; ERK1/ERK2 (Homo sapiens) (P28482 whole entry, looked up): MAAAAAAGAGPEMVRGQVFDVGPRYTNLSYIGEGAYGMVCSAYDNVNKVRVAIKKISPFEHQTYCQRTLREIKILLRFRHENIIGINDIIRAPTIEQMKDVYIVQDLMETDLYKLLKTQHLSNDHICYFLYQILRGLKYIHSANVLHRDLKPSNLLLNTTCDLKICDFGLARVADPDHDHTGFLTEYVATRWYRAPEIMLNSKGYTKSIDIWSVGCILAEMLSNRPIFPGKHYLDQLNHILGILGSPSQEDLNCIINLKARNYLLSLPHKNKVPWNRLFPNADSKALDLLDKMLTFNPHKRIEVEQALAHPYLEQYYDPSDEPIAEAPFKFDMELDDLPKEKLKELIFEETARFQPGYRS
Sequence of Tyrosine-protein kinase Lck (Homo sapiens) (P06239 2-509 limits assumed): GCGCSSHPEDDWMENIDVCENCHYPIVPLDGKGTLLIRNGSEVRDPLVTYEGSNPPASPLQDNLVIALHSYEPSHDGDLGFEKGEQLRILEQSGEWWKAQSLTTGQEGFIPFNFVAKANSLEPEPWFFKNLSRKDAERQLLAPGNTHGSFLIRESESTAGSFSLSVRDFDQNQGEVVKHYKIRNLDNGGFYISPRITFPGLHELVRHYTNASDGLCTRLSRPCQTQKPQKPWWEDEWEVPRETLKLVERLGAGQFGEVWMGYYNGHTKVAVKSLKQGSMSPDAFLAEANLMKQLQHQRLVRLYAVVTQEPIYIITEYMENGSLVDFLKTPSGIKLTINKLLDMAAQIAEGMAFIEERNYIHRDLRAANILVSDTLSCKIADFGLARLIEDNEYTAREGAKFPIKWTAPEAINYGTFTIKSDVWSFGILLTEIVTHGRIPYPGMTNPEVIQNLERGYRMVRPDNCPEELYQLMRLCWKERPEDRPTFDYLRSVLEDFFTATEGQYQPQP
Sequence of Insulin receptor (Homo sapiens) (P06213 28-758 limits assumed): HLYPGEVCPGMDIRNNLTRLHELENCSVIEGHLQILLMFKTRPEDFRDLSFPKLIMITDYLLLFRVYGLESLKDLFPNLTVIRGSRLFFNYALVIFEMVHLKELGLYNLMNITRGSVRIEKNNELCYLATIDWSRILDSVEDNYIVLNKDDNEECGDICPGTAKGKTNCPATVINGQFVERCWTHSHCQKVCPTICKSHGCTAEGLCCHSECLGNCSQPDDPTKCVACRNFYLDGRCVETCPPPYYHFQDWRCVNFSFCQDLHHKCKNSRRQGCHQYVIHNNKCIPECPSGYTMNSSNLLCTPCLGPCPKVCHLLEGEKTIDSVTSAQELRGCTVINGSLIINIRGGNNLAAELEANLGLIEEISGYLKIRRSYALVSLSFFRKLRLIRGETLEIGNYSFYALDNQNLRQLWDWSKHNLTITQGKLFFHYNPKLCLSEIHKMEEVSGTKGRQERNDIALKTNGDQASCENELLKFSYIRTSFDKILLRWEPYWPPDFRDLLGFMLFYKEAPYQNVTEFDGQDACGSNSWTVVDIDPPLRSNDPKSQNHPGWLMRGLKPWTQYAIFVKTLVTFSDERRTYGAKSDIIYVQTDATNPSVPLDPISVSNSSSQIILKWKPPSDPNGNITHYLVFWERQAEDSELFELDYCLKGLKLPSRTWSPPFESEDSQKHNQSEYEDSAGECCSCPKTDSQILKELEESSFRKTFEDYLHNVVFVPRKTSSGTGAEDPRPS
Sequence of Insulin receptor (Homo sapiens) (P06213 763-1382 limits assumed): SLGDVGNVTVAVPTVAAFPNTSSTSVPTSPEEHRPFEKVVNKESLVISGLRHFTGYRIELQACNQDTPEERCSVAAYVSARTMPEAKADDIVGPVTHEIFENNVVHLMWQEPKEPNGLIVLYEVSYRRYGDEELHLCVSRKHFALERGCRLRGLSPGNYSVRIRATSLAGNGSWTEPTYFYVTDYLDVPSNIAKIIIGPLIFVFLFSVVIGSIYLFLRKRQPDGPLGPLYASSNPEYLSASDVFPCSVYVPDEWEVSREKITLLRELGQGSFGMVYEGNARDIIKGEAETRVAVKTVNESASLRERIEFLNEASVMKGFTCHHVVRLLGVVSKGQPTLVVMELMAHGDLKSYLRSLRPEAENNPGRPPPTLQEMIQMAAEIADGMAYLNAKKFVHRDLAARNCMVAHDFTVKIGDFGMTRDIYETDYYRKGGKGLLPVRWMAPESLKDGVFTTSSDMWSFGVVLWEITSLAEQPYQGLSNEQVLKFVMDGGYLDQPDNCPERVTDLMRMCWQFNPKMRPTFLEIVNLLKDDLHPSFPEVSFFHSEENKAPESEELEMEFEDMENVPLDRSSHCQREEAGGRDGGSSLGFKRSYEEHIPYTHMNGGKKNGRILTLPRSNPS
Sequence of Tyrosine-protein kinase ABL1 (Homo sapiens) (P00519 whole entry): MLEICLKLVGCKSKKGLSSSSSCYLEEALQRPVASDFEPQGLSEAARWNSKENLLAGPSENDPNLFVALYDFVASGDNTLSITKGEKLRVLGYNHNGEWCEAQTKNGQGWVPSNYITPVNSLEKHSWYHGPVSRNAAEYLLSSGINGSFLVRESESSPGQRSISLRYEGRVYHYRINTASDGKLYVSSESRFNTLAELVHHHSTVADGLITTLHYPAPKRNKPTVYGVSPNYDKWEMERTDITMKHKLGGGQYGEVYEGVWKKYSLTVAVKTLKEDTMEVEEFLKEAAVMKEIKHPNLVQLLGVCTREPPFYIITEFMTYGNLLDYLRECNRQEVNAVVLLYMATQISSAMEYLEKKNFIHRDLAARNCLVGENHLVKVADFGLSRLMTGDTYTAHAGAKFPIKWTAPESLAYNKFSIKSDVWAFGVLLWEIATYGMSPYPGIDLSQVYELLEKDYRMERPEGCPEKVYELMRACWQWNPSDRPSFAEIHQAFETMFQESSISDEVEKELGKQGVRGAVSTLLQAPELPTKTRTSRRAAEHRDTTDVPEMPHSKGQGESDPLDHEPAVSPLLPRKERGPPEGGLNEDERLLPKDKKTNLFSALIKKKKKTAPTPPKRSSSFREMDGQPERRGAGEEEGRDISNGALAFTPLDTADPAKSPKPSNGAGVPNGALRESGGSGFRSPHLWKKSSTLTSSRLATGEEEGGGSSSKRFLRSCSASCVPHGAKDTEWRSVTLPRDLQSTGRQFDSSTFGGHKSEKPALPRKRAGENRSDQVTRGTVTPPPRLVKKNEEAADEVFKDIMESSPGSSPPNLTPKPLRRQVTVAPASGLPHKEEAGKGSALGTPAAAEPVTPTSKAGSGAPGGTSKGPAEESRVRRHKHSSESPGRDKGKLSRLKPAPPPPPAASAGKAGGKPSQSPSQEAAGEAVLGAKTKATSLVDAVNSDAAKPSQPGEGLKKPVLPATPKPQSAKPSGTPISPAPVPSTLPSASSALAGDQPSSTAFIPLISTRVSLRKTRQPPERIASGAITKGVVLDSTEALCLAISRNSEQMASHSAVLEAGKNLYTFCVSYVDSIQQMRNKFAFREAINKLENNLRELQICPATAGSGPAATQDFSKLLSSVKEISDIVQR
Sequence of Dual specificity mitogen-activated protein kinase kinase 1 (Homo sapiens) (Q02750 whole entry): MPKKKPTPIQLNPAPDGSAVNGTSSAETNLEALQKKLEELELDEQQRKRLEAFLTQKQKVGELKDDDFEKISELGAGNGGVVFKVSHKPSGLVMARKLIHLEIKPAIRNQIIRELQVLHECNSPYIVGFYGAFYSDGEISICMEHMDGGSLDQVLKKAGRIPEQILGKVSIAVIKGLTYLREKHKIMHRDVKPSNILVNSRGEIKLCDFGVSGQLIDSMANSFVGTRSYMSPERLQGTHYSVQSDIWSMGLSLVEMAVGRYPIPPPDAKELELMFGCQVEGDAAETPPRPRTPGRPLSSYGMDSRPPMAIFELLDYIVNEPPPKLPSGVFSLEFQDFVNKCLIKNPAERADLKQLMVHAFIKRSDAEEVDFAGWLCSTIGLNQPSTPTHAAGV

Molecule `Cn1sc(=O)n(-c2cccc(Br)c2)c1=O` returned an IC50 in assay [1] of 4 µM.

Molecule `Cn1sc(=O)n(-c2ccc(Br)cc2)c1=O` gave an IC50 in assay [1] of 1.1 µM.

On to `O=C1CCCN1Cc1ccccc1`, for which, in assay [1], the IC50 is more than 100 µM.

Take `Cn1sc(=O)n(C2CCCCC2)c1=O`: the IC50 in assay [1] was 100 µM.

For `COc1ccc(CN2C(=O)C=CC2=O)cc1`, the IC50 in assay [1] was 2.5 µM.

Take `Cn1c(=O)n(-c2ccccc2)c(=O)n1C`: the IC50 in assay [1] amounted to 100 µM.

For the molecule `CCn1sc(=O)n(Cc2ccccc2)c1=O` [KRM-7777], the IC50 in assay [1] was found to be 7 µM.

Take `Cn1sc(=O)n(Cc2ccccc2)c1=O`: the inhibition was less than 10% in assay [2]; 35% in assay [3]; less than 10% in assay [4]; 16% in assay [5]; 25% in assay [6]; 20% in assay [7]. Besides, the inhibition in assay [8] is less than 10%.

Turning to `Cn1sc(=O)n(-c2ccc(C(F)(F)F)cc2)c1=O`, the inhibition in assay [2] is less than 10%; in assay [3], less than 10%; in assay [4] it was less than 10%; in assay [5] it was less than 10%; in assay [6], 17%; in assay [7], 36%. In assay [8], this molecule registered an inhibition of less than 10%. In assay [1], the concentration for half-maximal inhibition (IC50) was found to be 6 µM.

`COc1ccc(CCN2C(=O)CSC2=S)cc1` returned an IC50 in assay [1] of 100 µM.

As for `O=c1sn(Cc2ccccc2)c(=O)n1Cc1ccccc1`, the inhibition is less than 10% in assay [2]; 27% in assay [3]; less than 10% in assay [4]; 35% in assay [5]; less than 10% in assay [6]; 19% in assay [7]. In assay [8], the inhibition is less than 10%. The same molecule came in with an IC50 in assay [1] of 10 µM.

In the case of `O=C1CNC(=O)N1` [HYDANTOIN], the IC50 in assay [1] came to 100 µM.

On to `O=C(O)CN1C(=O)CSC1=S` [RHODANINE-3-ACETIC ACID], for which the IC50 in assay [1] came out at 100 µM.

As for `O=C1CCC(=O)N1Cc1ccccc1`, the IC50 in assay [1] was more than 50 µM.

As for `O=C(Cn1c(=O)n(-c2ccccc2)c(=O)n1CC(=O)c1ccccc1)c1ccccc1`, in assay [1], the IC50 was 100 µM.

In the case of `O=C1CNC(=O)N1Cc1ccccc1`, the IC50 in assay [1] came to 100 µM.

Molecule `CCn1sc(=O)n(-c2ccccc2)c1=O` displayed an IC50 in assay [1] of 6 µM.

`Cn1c(=O)ssc1=O`: the IC50 in assay [1] stood at 100 µM.

`Cn1sc(=O)n(-c2cccc3ccccc23)c1=O`: in assay [1], the IC50 came to 2 µM.

Take `Cn1sc(=O)n(-c2ccc(Cl)cc2)c1=O`: the IC50 in assay [1] is 4 µM.

`O=C1CSC(=O)N1` [THIAZOLIDINEDIONE]: the IC50 in assay [1] is 100 µM.

Regarding `CCOC(=O)CN1C(=O)C=CC1=O`, in assay [1], the IC50 was 3 µM.

Regarding `CCn1sc(=O)n(-c2ccc([N+](=O)[O-])cc2)c1=O`, the inhibition in assay [2] was less than 10%; in assay [4], less than 10%; in assay [5], less than 10%; in assay [6], 40%; in assay [7], 46%; in assay [8] it was 10%. In assay [1], the IC50 amounted to 8.5 µM.

`O=C1C=CC(=O)C1`: the IC50 in assay [1] was found to be 12 µM.

In assay [1], `C1=CCN(Cc2ccccc2)C1` returned an IC50 of more than 100 µM.

Turning to `CCn1sc(=O)n(CC)c1=O`, the IC50 in assay [1] was 25 µM.

Regarding `O=C1C=CC(=O)N1CCCCCc1ccccc1`, the IC50 in assay [1] came to 3 µM.

`O=C1CCC(=O)C1` displayed an IC50 in assay [1] of more than 100 µM.

Turning to `O=C(CN1C(=O)CSC1=S)c1ccccc1`, the IC50 in assay [1] stood at 50 µM.

In the case of `CCn1c(=O)sn(C2CCCCC2)c1=O`, the inhibition is less than 10% in assay [2]; less than 10% in assay [3]; less than 10% in assay [4]; 23% in assay [5]; less than 10% in assay [6]; less than 10% in assay [7]. Also, in assay [8], the inhibition is less than 10%. Also, the IC50 in assay [1] turned out to be 10 µM.

The molecule `COc1ccc(CCN2C(=O)C=CC2=O)cc1` registered an IC50 in assay [1] of 3 µM.

With `CCCn1sc(=O)n(CC)c1=O`, the IC50 in assay [1] was 10 µM.

The molecule `Cc1ccc(-n2c(=O)sn(C)c2=O)cc1` returned a 50% inhibitory concentration (IC50) in assay [1] of 5 µM.

The molecule `O=C1CSC(=O)N1Cc1ccccc1` had an IC50 in assay [1] of 100 µM.

`CCOC(=O)Cn1c(=O)sn(C)c1=O`: the inhibition in assay [2] is 19%; in assay [3], less than 10%; in assay [4] it was less than 10%; in assay [5] it was 15%; in assay [6] it was 19%; in assay [7] it was 50%. In assay [8], this molecule showed an inhibition of less than 10%. Besides, the IC50 in assay [1] was determined as 2 µM.

On to `O=c1ssc(=O)n1Cc1ccccc1`, for which the half-maximal inhibitory concentration (IC50) in assay [1] turned out to be 12 µM.

`Cn1sc(=O)n(-c2ccccc2)c1=O` gave an IC50 in assay [1] of 2 µM.

In turn, `O=c1ssc(=O)n1-c1ccccc1` registered an IC50 in assay [1] of 12 µM.

In turn, `NN1C(=O)CSC1=S` [AMINORHODANINE] yielded an IC50 in assay [1] of 100 µM.

As for `Cn1sc(=O)n(-c2ccccc2Br)c1=O`, the IC50 in assay [1] is 6 µM.

The molecule `CCn1c(=O)sn(C)c1=O` showed an IC50 in assay [1] of 5 µM.

As for `O=C(c1ccccc1)n1c(=O)n(-c2ccccc2)c(=O)n1C(=O)c1ccccc1`, the IC50 in assay [1] turned out to be 100 µM.

For `O=C1CSC(=S)N1CCc1ccccc1`, the concentration for half-maximal inhibition (IC50) in assay [1] was determined as 35 µM.

In turn, `CCn1c(=O)sn(C(C)C)c1=O` came in with an IC50 in assay [1] of 35 µM.

Consider `O=C1C=CC(=O)N1CCc1ccccc1`, for which, in assay [1], the IC50 is 2 µM.

In turn, `Cn1sc(=O)n(-c2ccc(F)cc2)c1=O` had an IC50 in assay [1] of 4 µM.
